Bioassay records from PubChem BioAssay.
An excerpt weighted towards active compounds, which were near 0.77% of everything screened.
bIAP activator = increases bovine intestinal alkaline phosphatase activity. purified bovine IAP, CDP-star luminescence, 30 min; hits give high values; fold of DMSO-control signal, blank-subtracted. activation factor at 20 µM. 0.17% of 200,000 active;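 active = activation factor of 2 or more at 20 µM, a signal rise over negative controls twice the positive control's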
mIAP activ = increases mouse intestinal alkaline phosphatase activity; activation factor at 10 µM; AID 2805; muIAP, CDP-Star luminescence, 30 min; hits give high values; 1 = vehicle-only enzyme signal, 0 = enzyme-free wells; 0.24% of 330,000 active;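 active = activation factor of at least 2 at 20 µM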
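Assay system: mouse IAP enzyme; Reagent: CDP-Star chemiluminescent phosphatase substrate; Compound: DMSO-dissolved test compounds; Incubation: 30 min, room temperature; Technique: luminescence from enzymatic CDP-Star hydrolysis; Controls: DMSO-only wells and no-enzyme negative control.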
hIAP block = human IAP inhibition | 0.12% of 330,000 active | P09923 | AID 2544 | purified IAP, CDP-Star luminescence, 30 min | inhibition, % at 10 µM;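 active = inhibition reaching a set limit with compound at 10 µM in the primary screen, cut at about 35% in these data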;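 also: plate controls were DMSO wells with enzyme for no effect and no-enzyme buffer wells for full effect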
Target sequence (P09923 whole entry, looked up): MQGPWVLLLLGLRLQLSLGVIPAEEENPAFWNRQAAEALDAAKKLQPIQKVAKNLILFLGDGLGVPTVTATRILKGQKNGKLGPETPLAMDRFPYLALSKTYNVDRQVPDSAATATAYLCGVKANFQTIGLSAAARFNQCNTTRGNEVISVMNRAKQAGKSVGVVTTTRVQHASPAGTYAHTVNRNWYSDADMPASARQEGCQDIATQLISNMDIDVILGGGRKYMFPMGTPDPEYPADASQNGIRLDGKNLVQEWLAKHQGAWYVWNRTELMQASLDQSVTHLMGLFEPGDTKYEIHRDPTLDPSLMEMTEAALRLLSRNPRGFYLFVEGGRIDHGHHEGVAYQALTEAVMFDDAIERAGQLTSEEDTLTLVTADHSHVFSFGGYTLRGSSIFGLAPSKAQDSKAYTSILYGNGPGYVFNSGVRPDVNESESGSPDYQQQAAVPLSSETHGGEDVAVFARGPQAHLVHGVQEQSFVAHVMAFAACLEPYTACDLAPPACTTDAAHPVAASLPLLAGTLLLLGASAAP
mIAP block = mouse IAP inhibition; purified mouse IAP, CDP-Star luminescence, 30 min; inhibition, % at 10 µM; 0.2% of 330,000 active;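 active = inhibition of at least 40% at 10 µM in the primary screen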;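 also: plate controls were DMSO with enzyme for no effect and no enzyme wells for full effect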
hIAP act = increases human intestinal alkaline phosphatase activity | AID 2524 | activation factor at 10 µM | purified human IAP, CDP-Star luminescence, 30 min; hits give high values; 1 = vehicle-only enzyme, 0 = enzyme-free background | 0.16% of 330,000 active | P09923;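 active = activation factor of the enzyme at least 2-fold when tested at 20 µM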
bIAP inhibitor = blocks bovine intestinal alkaline phosphatase activity; purified bovine IAP, CDP-star luminescence, 30 min; inhibition, % at 20 µM; 190,000 tested, under 10 active;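 active = over 50% inhibition of intestinal alkaline phosphatase at 20 µM in the single-dose screen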
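Assay system: bovine IAP enzyme; medium: DEA buffer 100 mM, pH 9.8, with MgCl2 1.0 mM, ZnCl2 0.02 mM; doses: 20 µM single dose; incubation: enzyme reaction for 30 min at room temperature; detection: CDP-star luminescence signal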
* marks the source's active call; other numbers are inactive results; · = not tested or not shown.

SMILES | bIAP activator | mIAP activ | hIAP block | mIAP block | hIAP act | bIAP inhibitor
CC(C)COc1ccc(CNC(=S)NCc2ccccc2)cc1 | 0.7 | 3.7* | -5 | -274 | 1.1 | 35
CCn1c(-c2ccccc2)csc1=Nc1ccc(O)cc1 | 1 | 0.97 | -6 | 3 | 1.1 | 4
O=C(Cn1cnc([N+](=O)[O-])n1)c1ccc(O)c(O)c1 | · | 0.62 | 29 | 38 | 0.71 | ·
CCN(c1ccc(NC(=O)CCc2nc3sc4c(c3c(=O)[nH]2)CCCC4)cc1)C(C)C | · | 0.97 | 8 | 3 | 0.92 | ·
O=Cc1[nH]c2ccccc2c1N(C(=O)CCl)c1ccc([N+](=O)[O-])cc1 | · | 0.97 | 35* | 3 | 0.65 | ·
Cc1ccccc1NC(=O)CN1CCC(NC(=O)Nc2ccccc2)CC1 | 2.3* | 1.1 | -44 | -12 | 1.4 | -129
Cc1cc([N+](=O)[O-])cc(/C=N\NC(=O)C2COc3ccccc3O2)c1O (stereo not drawn) | · | 0.58 | -34 | 42* | 1.3 | ·
O=c1ccc2ccc(OCc3ccccc3)cc2o1 | · | 1.1 | -6 | -8 | 1.1 | ·
CC1=C(C)CC(C(=O)NCc2cccc(Cl)c2)C(C(=O)O)C1 (stereo not drawn) | · | 0.96 | -6 | 4 | 1.1 | ·
O=C(O)CCN1C(=O)/C(=C/c2ccc(-c3nc4ccccc4s3)o2)SC1=S | 0.6 | 0.63 | 16 | 37 | 0.84 | 38
Cc1ccc(NC(=O)c2cc(-c3cc(Cl)ccc3O)n[nH]2)cc1C | · | 1 | -94 | -3 | 1.9 | ·
O=C(c1cc(F)c(F)cc1Cl)N1CCN(CCc2ccccc2)CC1 | · | 1.1 | 7 | -6 | 0.93 | ·
O=C(NCCCCNC(=O)c1ccccc1Br)c1ccccc1Br | · | 1.1 | 14 | -6 | 0.86 | ·
Cc1ccc(/C=C/C(=O)NC2=NCCS2)cc1 | 0.6 | 1 | 41* | -2 | 0.59 | 38
CCCCCCCCCCSc1n[nH]c(NC(C)=O)n1 | 3.3* | 2.1* | -8 | -114 | 1.1 | -234
CSC1=C(C#N)C(c2ccccc2)C(C(C)=O)=C(C)N1 (stereo not drawn) | 0.9 | 0.99 | 7 | 1 | 0.93 | 8
Cc1ccc2c(c1)C1NC(=S)NC(C)(O2)C1C(=O)Nc1ccc(Cl)cc1 (stereo not drawn) | 1 | 2* | 3 | -102 | 0.97 | 1
CCOCCn1c(=O)c2c(nc3n2CCCN3CCc2ccccc2)n(C)c1=O | · | 1 | -12 | -3 | 1.1 | ·
O=C(Nc1ccc(F)cc1)Nc1csc2ccccc12 | · | 2.3* | -24 | -132 | 1.2 | ·
Cc1ccc(NC(=O)CCCN2C(=O)/C(=C/C=C/c3ccccc3)SC2=S)cc1 | 0.7 | 0.83 | 15 | 17 | 0.85 | 32
Cc1ccc2cc(/C=N/NC(=O)c3ccccc3O)c(Cl)nc2c1 | 2.1* | 0.85 | 12 | 15 | 0.88 | -107
CC(Cc1cccs1)NC(=O)Nc1ccc(Cl)c(Cl)c1 (stereo not drawn) | 0.5 | 4* | 0 | -301 | 1 | ·
CC(O)c1cccc(NC(=O)CCC(=O)O)c1 (stereo not drawn) | 0.9 | 1.1 | 16 | -9 | 0.84 | 10
C#CCOCCOCCOCCNc1nc(N2CCN(C(=O)[C@H](Cc3cc4ccccc4[nH]3)n3cc([C@@H](N)C(C)CC)nn3)CC2)nc(N2CCN(C(=O)[C@H](Cc3cc4ccccc4[nH]3)n3cc([C@@H](N)CC(C)C)nn3)CC2)n1 (stereo partly drawn) | 5.4* | 1.4 | 13 | -44 | 0.87 | -442
C[C@@H]1CN([C@@H](C)CO)C(=O)c2cc(NC(=O)Nc3ccc4c(c3)OCO4)ccc2O[C@H]1CN(C)S(=O)(=O)c1ccc(F)cc1 | · | 2.4* | 2 | -140 | 0.98 | ·
Cc1oc(-c2ccc(Cl)cc2)nc1CS(=O)CC(=O)NCCCN1CC(C)CC(C)C1 (stereo not drawn) | · | 1 | -32 | -2 | 1.3 | ·
Cc1cccc(C(=O)c2cn[nH]c2-c2ccc(C)cc2O)c1 | · | 1.1 | -7 | -8 | 1.1 | ·
CC(=O)C1=C(C)NC(SCC(=O)c2ccc(Cl)c(Cl)c2)=C(C#N)C1c1ccco1 (stereo not drawn) | 1 | 0.8 | 35* | 20 | 0.65 | 3
COc1ccc(NC(=O)Nc2ccc3c(c2)C(=O)N([C@H](C)CO)C[C@H](C)[C@@H](CN(C)C(=O)Nc2ccc(C(F)(F)F)cc2)O3)cc1 | · | 2.1* | -12 | -111 | 1.1 | ·
